Assay results reported in ChEMBL document CHEMBL1125320, “Imidazole-5-acrylic acids: potent nonpeptide angiotensin II receptor antagonists designed using a novel peptide pharmacophore model” (J Med Chem, 1992).
pIC50: −log10 of the molar value.

Legend:
[1] = molecular target: Angiotensin II receptor (Oryctolagus cuniculus); assay: Inhibition of angiotensin II induced vasoconstriction of rabbit aorta
Rattus norvegicus = assay: Compound was evaluated in vivo, for the dose that produced 50% inhibition of the pressor response to AII in conscious normotensive rats after iv administration; assay type: functional; settings: read-out: ID50 (the source's name)
Outline: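 Conscious normotensive rats with indwelling femoral arterial and venous catheters were tested 2-3 days after surgery while in a restrainer, with continuous arterial pressure recording. The MAP rise to iv angiotensin II 250 ng/kg was measured at time points before and after iv compound at 0.3-300 mg/kg.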

Angiotensin II receptor = molecular target: T1, Angiotensin II receptor (Rattus norvegicus, UniProt P29089+P25095+P35351); assay: Inhibition of [125I]angiotensin II specific binding to rat mesenteric arteries; assay type: protein assay
T1 sequence (P29089 whole entry): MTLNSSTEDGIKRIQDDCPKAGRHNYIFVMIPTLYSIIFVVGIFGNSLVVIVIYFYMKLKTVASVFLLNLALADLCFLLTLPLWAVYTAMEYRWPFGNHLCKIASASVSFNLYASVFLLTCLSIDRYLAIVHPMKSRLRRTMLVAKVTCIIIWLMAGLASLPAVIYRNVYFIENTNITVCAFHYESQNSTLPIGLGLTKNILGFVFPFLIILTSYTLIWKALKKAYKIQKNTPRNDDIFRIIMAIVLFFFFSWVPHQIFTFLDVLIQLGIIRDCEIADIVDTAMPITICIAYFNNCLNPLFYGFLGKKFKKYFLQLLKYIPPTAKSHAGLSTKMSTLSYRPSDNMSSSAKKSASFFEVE
T1 sequence (P25095 whole entry): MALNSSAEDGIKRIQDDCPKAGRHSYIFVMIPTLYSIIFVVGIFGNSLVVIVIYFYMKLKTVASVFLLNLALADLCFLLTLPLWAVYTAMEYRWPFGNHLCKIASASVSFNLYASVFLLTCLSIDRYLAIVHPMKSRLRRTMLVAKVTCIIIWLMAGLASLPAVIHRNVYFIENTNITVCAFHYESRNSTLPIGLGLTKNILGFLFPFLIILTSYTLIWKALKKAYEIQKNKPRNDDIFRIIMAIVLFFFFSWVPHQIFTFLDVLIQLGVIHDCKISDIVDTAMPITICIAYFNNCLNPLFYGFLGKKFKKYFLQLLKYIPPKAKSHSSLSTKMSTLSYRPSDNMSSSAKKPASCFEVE
T1 sequence (P35351 whole entry): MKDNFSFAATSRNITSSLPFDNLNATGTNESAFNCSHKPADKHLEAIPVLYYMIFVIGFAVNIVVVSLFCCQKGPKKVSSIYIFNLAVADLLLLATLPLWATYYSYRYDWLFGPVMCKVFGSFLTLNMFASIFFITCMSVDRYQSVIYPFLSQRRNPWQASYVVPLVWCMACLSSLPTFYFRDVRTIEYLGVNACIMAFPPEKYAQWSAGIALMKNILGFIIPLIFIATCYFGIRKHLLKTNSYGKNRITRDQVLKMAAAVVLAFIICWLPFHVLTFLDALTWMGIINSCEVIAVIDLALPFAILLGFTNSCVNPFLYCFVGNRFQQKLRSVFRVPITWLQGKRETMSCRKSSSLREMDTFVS

[2] = molecular target: T2, Type-1 angiotensin II receptor (Oryctolagus cuniculus) (UniProt P34976); assay: (§1) Compound was evaluated for the inhibition of Angiotensin II receptor induced vasoconstriction of the rabbit aorta; assay type: tissue-based
T2 sequence (whole entry): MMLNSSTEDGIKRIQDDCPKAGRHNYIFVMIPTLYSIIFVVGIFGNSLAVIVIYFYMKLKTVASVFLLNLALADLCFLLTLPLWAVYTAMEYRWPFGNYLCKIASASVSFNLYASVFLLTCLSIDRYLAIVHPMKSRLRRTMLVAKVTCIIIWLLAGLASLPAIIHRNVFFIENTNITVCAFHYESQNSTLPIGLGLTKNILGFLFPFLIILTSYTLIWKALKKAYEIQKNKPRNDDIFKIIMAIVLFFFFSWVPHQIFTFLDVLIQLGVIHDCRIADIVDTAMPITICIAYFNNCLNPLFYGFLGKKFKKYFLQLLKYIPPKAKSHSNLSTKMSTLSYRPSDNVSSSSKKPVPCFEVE
Outline: (§2)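 Isolated rabbit aorta ring segments mounted on metal supports attached to force displacement transducers. Cumulative angiotensin II concentration-response curves were run without antagonist or after a 30-min antagonist incubation.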

[3] = molecular target: T3, Type-1 angiotensin II receptor B (Rattus norvegicus, UniProt P29089); assay: Inhibition of [125I]angiotensin II receptor specific binding to rat mesenteric arteries
T3 sequence (P29089 whole entry): T1 sequence (P29089 whole entry)

[4] = molecular target: T2, Type-1 angiotensin II receptor (Oryctolagus cuniculus); assay: (§3) Compound was evaluated for the inhibition of AII-induced vasoconstriction of the rabbit aorta
Outline: as §2

[5] = molecular target: Angiotensin II receptor (Oryctolagus cuniculus); assay: Compound was evaluated for the inhibition of Angiotensin II receptor, induced vasoconstriction of the rabbit aorta
[6] = molecular target: T2, Type-1 angiotensin II receptor (Oryctolagus cuniculus); assay: as §3; assay type: functional, tissue-based
Outline: as §2

[7] = molecular target: T2, Type-1 angiotensin II receptor (Oryctolagus cuniculus); assay: as §1; assay type: functional, tissue-based
Outline: as §2

SMILES | Kb [1] [nM] | IC50 (Angiotensin II receptor) [nM] | further results
CCCCc1ncc(/C=C(\Cc2cccc(OC)c2)C(=O)O)n1Cc1ccccc1Cl | 270 | 810 | ED50 (Rattus norvegicus): 10 mg/kg
CCCCc1ncc(CC(=O)O)n1Cc1ccccc1Cl | – | – | ED50 (Rattus norvegicus): 22.5 mg/kg
CCCCc1nc(Cl)c(CC(=O)O)n1Cc1ccccc1Cl | – | – | Kb [2]: 2700 nM; ED50 (Rattus norvegicus): 30 mg/kg
CCCCc1ncc(/C=C(\Cc2ccccc2)C(=O)O)n1Cc1ccccc1Cl | – | – | pIC50 [3]: 5.59; Kb [4]: 64 nM; ED50 (Rattus norvegicus): 14 mg/kg
CCCCc1ncc(-c2cccc(C(=O)O)c2)n1Cc1ccccc1Cl | 4800 | 33900 | –
CCCCc1ncc(CCCCC(=O)O)n1Cc1ccccc1Cl | 11000 | 17000 | –
CCCCc1ncc(/C=C(\Cc2sccc2C)C(=O)O)n1Cc1ccccc1Cl | 280 | – | pIC50 [3]: 6.14
CCCCc1ncc(/C=C/C(=O)O)n1Cc1ccccc1Cl | 14000 | 124000 | –
CCCCc1ncc(/C=C(\Cc2ccccn2)C(=O)O)n1Cc1ccccc1Cl | 2900 | 820 | –
CCCCc1ncc(/C=C(\Cc2cccs2)C(=O)O)n1Cc1ccccc1Cl | – | – | ED50 (Rattus norvegicus): 3.6 mg/kg
CCCCc1ncc(CCCC(=O)O)n1Cc1ccccc1Cl | 15000 | > 10000 | –
CCCCc1ncc(/C=C(/Cc2ccco2)C(=O)O)n1Cc1ccccc1Cl | 14400 | > 100000 | –
CCCCc1ncc(/C=C(\C)C(=O)O)n1Cc1ccccc1Cl | 970 | 22300 | –
CCCCc1ncc(/C=C(/C(=O)O)C(c2ccccc2)c2cccs2)n1Cc1ccccc1Cl (stereo not drawn) | 2300 | – | pIC50 [3]: 5.62
CCCCc1ncc(/C=C(\Cc2ccc(OC)s2)C(=O)O)n1Cc1ccccc1Cl | 30 | – | pIC50 [3]: 7.05
CCCCc1ncc(/C=C(\Cc2ccc(N(C)C)cc2)C(=O)O)n1Cc1ccccc1Cl | 590 | 14600 | –
CCCCc1ncc(/C=C(\Cc2ccoc2)C(=O)O)n1Cc1ccccc1Cl | 30 | 360 | –
CCCCc1ncc(CCCCCC(=O)O)n1Cc1ccccc1Cl | 7000 | 19000 | –
CCCCc1ncc(/C=C(/C(=O)O)C(Cc2ccccc2)c2cccs2)n1Cc1ccccc1Cl (stereo not drawn) | 610 | 5200 | –
CCCCc1ncc(CCC(=O)O)n1Cc1ccccc1Cl | 2800 | 16500 | –
CCCCc1ncc(/C=C(\Cc2ccc3c(c2)OCO3)C(=O)O)n1Cc1ccccc1Cl | 130 | 470 | ED50 (Rattus norvegicus): 9.4 mg/kg
CCCCc1ncc(/C=C(\Cc2ccc(OC)c(OC)c2)C(=O)O)n1Cc1ccccc1Cl | – | 6800 | Kb [5]: 620 nM
CCCCc1ncc(/C=C(\Cc2ccc([N+](=O)[O-])cc2)C(=O)O)n1Cc1ccccc1Cl | 310 | – | pIC50 [3]: 6.40

SMILES | Kb [1] [nM] | IC50 (Angiotensin II receptor) [nM] | further results
CCCCc1ncc(/C=C(\CCc2ccccc2)C(=O)O)n1Cc1ccccc1Cl | 420 | 2900 | –
CCCCc1ncc(/C(C)=C/C(=O)O)n1Cc1ccccc1Cl | 660 | 3600 | –
CCCCc1ncc(/C=C(\Cc2ccsc2)C(=O)O)n1Cc1ccccc1Cl | – | – | pIC50 [3]: 6.48; ED50 (Rattus norvegicus): 6.4 mg/kg
CCCCc1ncc(/C=C(\Cc2ccco2)C(=O)O)n1Cc1ccccc1Cl | 50 | 1200 | –
CCCCc1ncc(-c2ccccc2C(=O)O)n1Cc1ccccc1Cl | 17200 | > 100000 | –
CCCCc1ncc(/C=C(/Cc2ccccc2)C(=O)O)n1Cc1ccccc1Cl | – | – | Kb [6]: 8700 nM
CCCCc1ncc(/C=C(\Cc2ccncc2)C(=O)O)n1Cc1ccccc1Cl | 170 | 150 | ED50 (Rattus norvegicus): 5.9 mg/kg
CCCCc1ncc(/C=C(\Cc2ccc(N)cc2)C(=O)O)n1Cc1ccccc1Cl | 320 | – | pIC50 [3]: 5.52
CCCCc1ncc(/C=C(\CCc2cccs2)C(=O)O)n1Cc1ccccc1Cl | – | 860 | Kb [7]: 140 nM
CCCCc1ncc(/C=C(\Cc2ccc(OC)cc2)C(=O)O)n1Cc1ccccc1Cl | 120 | 810 | ED50 (Rattus norvegicus): 9 mg/kg
CCCCc1ncc(/C=C(/C(=O)O)C(CCCC)c2cccs2)n1Cc1ccccc1Cl (stereo not drawn) | – | 18700 | Kb [6]: 3100 nM
CCCCc1ncc(/C=C(\Cc2ccc3ccccc3c2)C(=O)O)n1Cc1ccccc1Cl | 14600 | 21900 | –
CCCCc1ncc(/C=C(\Cc2ccc(O)cc2)C(=O)O)n1Cc1ccccc1Cl | 470 | 120 | –
CCCCc1ncc(/C=C(\Cc2ccc(Cl)c(Cl)c2)C(=O)O)n1Cc1ccccc1Cl | 13700 | – | pIC50 [3]: 4.59
CCCCc1ncc(/C=C(\Cc2ccccc2C)C(=O)O)n1Cc1ccccc1Cl | 1140 | – | pIC50 [3]: 5.30
CCCCc1ncc(/C=C(\Cc2cccnc2)C(=O)O)n1Cc1ccccc1Cl | 180 | 300 | ED50 (Rattus norvegicus): 9.8 mg/kg
CCCCc1ncc(/C=C(/C(=O)O)C(C)c2ccccc2)n1Cc1ccccc1Cl (stereo not drawn) | 240 | 4600 | –
CCCCc1ncc(/C=C(\Cc2ccc(C)s2)C(=O)O)n1Cc1ccccc1Cl | 130 | – | pIC50 [3]: 6.15; ED50 (Rattus norvegicus): 7.6 mg/kg
CCCCc1ncc(/C=C(/C(=O)O)c2ccccc2)n1Cc1ccccc1Cl | 600 | 20100 | –
CCCCc1ncc(/C=C(\Cc2cc(OC)c(OC)c(OC)c2)C(=O)O)n1Cc1ccccc1Cl | 1700 | 1900 | –
CCCCc1ncc(/C=C\C(=O)O)n1Cc1ccccc1Cl | 810 | 8900 | ED50 (Rattus norvegicus): 15 mg/kg
CCCCc1ncc(/C=C(\Cc2c[nH]cn2)C(=O)O)n1Cc1ccccc1Cl | 310 | 250 | ED50 (Rattus norvegicus): 11 mg/kg
CCCCc1ncc(/C=C(\Cc2cc(OC)cs2)C(=O)O)n1Cc1ccccc1Cl | 30 | – | pIC50 [3]: 6.52
